Test results reported in BindingDB's records for doi:10.1016/j.bmcl.2009.05.124 (Amgen, 2009).

Target: Neuromedin-B receptor (Homo sapiens, UniProt P28336)
Experiment: Displacement of [125I]-(D-Tyr0)NMB from human neuromedin B receptor transfected in HEK293 cells
How it was run: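 Whole-cell competition binding used 1 × 10⁶ HEK293 cells stably transfected with hNMBR, with 150 pM ¹²⁵I-[D-Tyr0]NMB (2200 Ci/mmol), in DMEM for 1 h at room temperature. Bound ligand was separated by filtration and total bound counts were measured. Day-to-day standard error was <30%; well-to-well variability was <10%.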

Neuromedin-B receptor, sequence (P28336 whole entry): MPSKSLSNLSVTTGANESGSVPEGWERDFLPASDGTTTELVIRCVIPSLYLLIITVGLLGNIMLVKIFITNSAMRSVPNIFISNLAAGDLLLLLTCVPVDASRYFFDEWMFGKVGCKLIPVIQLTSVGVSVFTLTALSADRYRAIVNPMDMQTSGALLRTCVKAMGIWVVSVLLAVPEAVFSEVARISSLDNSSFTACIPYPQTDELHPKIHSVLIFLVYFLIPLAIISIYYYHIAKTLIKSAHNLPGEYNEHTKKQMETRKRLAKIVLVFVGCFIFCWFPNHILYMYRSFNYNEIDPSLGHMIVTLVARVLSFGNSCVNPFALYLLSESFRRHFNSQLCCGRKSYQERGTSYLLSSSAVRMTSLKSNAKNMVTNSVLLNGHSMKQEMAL

Row | SMILES | IC50 [nM]
1 | CSc1ccccc1C1Nc2cc(C)ccc2N=C2CC3(CCCC3)CC(=O)C21 (configuration not stated) [8'-methyl-11'-(2-(methylthio)phenyl)-4',5',10',11'-tetrahydrospiro[cyclopentane-1,3'-dibenzo[b,e][1,4]diazepin]-1'(2'H)-one] | 250
2 | Cc1ccc2c(c1)NC(c1c(F)cccc1Cl)C1C(=O)CCC1=N2 (configuration not stated) [10-(2-chloro-6-fluorophenyl)-7-methyl-2,3,9,10-tetrahydrobenzo[b]cyclopenta[e][1,4]diazepin-1(4H)-one] | 10000
3 | CC1(C)CC(=O)C2C(=Nc3ccc(OC(F)(F)F)cc3NC2c2c(F)cccc2Cl)C1 (configuration not stated) [11-(2-chloro-6-fluorophenyl)-3,3-dimethyl-8-(trifluoromethoxy)-2,3,4,5,10,11-hexahydro-1H-dibenzo[b,e][1,4]diazepin-1-one] | 1300
4 | Cc1ccc2c(c1)NC(c1ccccc1Cl)C1C(=O)CC(C)(C)CC1=N2 (configuration not stated) [11-(2-chlorophenyl)-3,3,8-trimethyl-2,3,4,5,10,11-hexahydro-1H-dibenzo[b,e][1,4]diazepin-1-one] | 280
5 | Cc1ccc2c(c1)NC(c1ccccc1C(F)(F)F)C1C(=O)CC3(CCCC3)CC1=N2 (stereo not drawn) [(-)-8'-methyl-11'-(2-(trifluoromethyl)phenyl)-4',5',10',11'-tetrahydrospiro[cyclopentane-1,3'-dibenzo[b,e][1,4]diazepin]-1'(2'H)-one] | 96

Results, then the compound that gave them:

Row | IC50 [nM] | SMILES
6 | 250 | Cc1ccc2c(c1)NC(c1ccccc1C(F)(F)F)C1C(=O)CC(C)(C)CC1=N2 (configuration not stated) [3,3,8-trimethyl-11-(2-(trifluoromethyl)phenyl)-2,3,4,5,10,11-hexahydro-1H-dibenzo[b,e][1,4]diazepin-1-one]
7 | 280 | Cc1ccc2c(c1)NC(c1c(F)cccc1Cl)C1C(=O)CC3(CCCC3)CC1=N2 (configuration not stated) [11'-(2-chloro-6-fluorophenyl)-8'-methyl-4',5',10',11'-tetrahydrospiro[cyclopentane-1,3'-dibenzo[b,e][1,4]diazepin]-1'(2'H)-one]
8 | 1300 | CC1(C)CC(=O)C2C(=Nc3ccc(C#N)cc3NC2c2c(F)cccc2Cl)C1 (configuration not stated) [11-(2-chloro-6-fluorophenyl)-3,3-dimethyl-1-oxo-2,3,4,5,10,11-hexahydro-1H-dibenzo[b,e][1,4]diazepine-8-carbonitrile]
9 | 10000 | CC1(C)CC(=O)C2C(=Nc3ccc(C(N)=O)cc3NC2c2c(F)cccc2Cl)C1 (configuration not stated) [11-(2-chloro-6-fluorophenyl)-3,3-dimethyl-1-oxo-2,3,4,5,10,11-hexahydro-1H-dibenzo[b,e][1,4]diazepine-8-carboxamide]
10 | 10000 | CC1(C)CC(=O)C2C(=Nc3ccc(C(=O)O)cc3NC2c2c(F)cccc2Cl)C1 (configuration not stated) [11-(2-chloro-6-fluorophenyl)-3,3-dimethyl-1-oxo-2,3,4,5,10,11-hexahydro-1H-dibenzo[b,e][1,4]diazepine-8-carboxylic acid]
11 | 10000 | CC1(C)CC(=O)C2C(=Nc3ccc(O)cc3NC2c2c(F)cccc2Cl)C1 (configuration not stated) [11-(2-chloro-6-fluorophenyl)-8-hydroxy-3,3-dimethyl-2,3,4,5,10,11-hexahydro-1H-dibenzo[b,e][1,4]diazepin-1-one]
12 | 1300 | Cc1ccc2c(c1)NC(c1ccccc1F)C1C(=O)CC(C)(C)CC1=N2 (configuration not stated) [11-(2-fluorophenyl)-3,3,8-trimethyl-2,3,4,5,10,11-hexahydro-1H-dibenzo[b,e][1,4]diazepin-1-one]
